The results in this text go back to ChEMBL document CHEMBL4431309, “17β-Hydroxy-18-acetoxywithanolides from Aeroponically Grown Physalis crassifolia and Their Potent and Selective Cytotoxicity for Prostate Cancer Cells” (J Nat Prod, 2016).

Each structure is given as a SMILES string. Activity calls are given as the source filed them. No cut-off for these calls is given here.

Data set [1] has as its system LNCaP. Briefly: Cytotoxicity against human LNCAP cells up to 5 uM after 72 hrs by resazurin-based colorimetric assay. In kind it is functional, cell-based. In short, it runs like this:
(§1)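 Androgen-sensitive human prostate adenocarcinoma line (LNCaP). Doxorubicin served as positive control and DMSO as negative control. Compounds were tested at concentrations up to 5.0 μM.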

Data set [2] has as its system MCF7. Kind of data set: Cytotoxicity against human MCF7 cells up to 5 uM after 72 hrs by resazurin-based colorimetric assay. The format is functional, cell-based. In short, it runs like this: (§2)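 Human breast cancer line (MCF-7). Doxorubicin was the positive control and DMSO the negative control. Testing went up to 5.0 μM.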
(Alamar Blue is a resazurin reagent that responds to reducing activity.)

In data set [3] the test system is PC-3M. Kind of data set: Cytotoxicity against human PC3M cells up to 5 uM after 72 hrs by resazurin-based colorimetric assay. The format is functional, cell-based. In a few lines: (§3)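 Metastatic human prostate adenocarcinoma line (PC-3M). Controls were doxorubicin (positive) and DMSO (negative). The highest concentration tested was 5.0 μM.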
The subject of data set [4] is SF-268. Kind of data set: Cytotoxicity against human SF268 cells up to 5 uM after 72 hrs by resazurin-based colorimetric assay. In kind it is functional, cell-based. In short, it runs like this:
(§4)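 Doxorubicin (positive) and DMSO (negative) were run as controls. Compounds were tested up to a highest concentration of 5.0 μM.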

In data set [5] the test system is NCI-H460. Kind of data set: Cytotoxicity against human NCI-H460 cells up to 5 uM after 72 hrs by resazurin-based colorimetric assay. The format is functional, cell-based. In a few lines:
(§5)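 Human non-small-cell lung cancer line (NCI-H460). Doxorubicin was included as positive control and DMSO as negative control. The maximum concentration tested was 5.0 μM.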

Data set [6] deals with HFF. Kind of data set: Cytotoxicity against human HFF cells up to 5 uM after 72 hrs by resazurin-based colorimetric assay. The format is cell-based. In a few lines: as §4
Data set [7] concerns NCI-H460. Briefly: Cytotoxicity against human NCI-H460 cells after 72 hrs by resazurin-based colorimetric assay. In kind it is functional, cell-based. The following applies: NCI-H460, 72 h. In short, it runs like this:
as §5

Data set [8] concerns HFF. Kind of data set: Cytotoxicity against human HFF cells after 72 hrs by resazurin-based colorimetric assay. The format is cell-based. In a few lines:
as §4

The subject of data set [9] is LNCaP. Briefly: Cytotoxicity against human LNCAP cells after 72 hrs by resazurin-based colorimetric assay. The format is functional, cell-based. In short, it runs like this:
as §1

Data set [10] relates to PC-3M. Kind of data set: Cytotoxicity against human PC3M cells after 72 hrs by resazurin-based colorimetric assay. In kind it is functional, cell-based. In short, it runs like this:
as §3

For data set [11], the system named is MCF7. Briefly: Cytotoxicity against human MCF7 cells after 72 hrs by resazurin-based colorimetric assay. In kind it is functional, cell-based. The following applies: MCF7, 72 h. In a few lines:
as §2

Data set [12] has as its system SF-268. Briefly: Cytotoxicity against human SF268 cells after 72 hrs by resazurin-based colorimetric assay. In kind it is functional, cell-based. The following applies: SF-268, 72 h. In a few lines:
as §4

For the compound `C/C(=C1/C(=O)C[C@H]2[C@@H]3[C@@H]4O[C@@H]4[C@@]4(O)CC=CC(=O)[C@]4(C)[C@H]3CC[C@]12C)[C@H]1C[C@]2(C)O[C@]2(C)[C@H](O)O1`, the outcome with LNCaP [1], in the data set on MCF7 [2], in the data set with PC-3M [3], in the data set with SF-268 [4] and with NCI-H460 [5] was inactive. In the data set with HFF [6], the Activity result is “Non-Toxic”.

On to `CC(=O)OC[C@]12CC[C@H]3[C@@H](CC=C4C[C@@H](OS(=O)(=O)O)CC(=O)[C@@]43C)[C@]1(O)CC[C@@]2(O)[C@@](C)(O)[C@H]1CC(C)=C(C)C(=O)O1`, for which the IC50 (usually the concentration that inhibits the measured activity by half) is 3800 nM with NCI-H460 [7]; > 5000 nM in the data set with HFF [8]; 210 nM with LNCaP [9]; 560 nM in the data set on PC-3M [10]; 2200 nM in the data set with MCF7 [11]; > 5000 nM in the data set on SF-268 [12].

With `CC(=O)OC[C@]12CC[C@H]3[C@@H](CC=C4CC=CC(=O)[C@@]43C)[C@]1(O)CC[C@@H]2[C@@](C)(O)[C@@H]1OC(=O)C(C)=C(C)[C@@H]1O`, the outcome in the data set on LNCaP [1], with MCF7 [2], with PC-3M [3], in the data set on SF-268 [4] and in the data set on NCI-H460 [5] was inactive. In the data set on HFF [6], the Activity result is “Non-Toxic”.

For the compound `CC(=O)OC[C@]12CC[C@H]3[C@@H](CC=C4C=CCC(=O)[C@@]43C)[C@]1(O)[C@@H](OC(C)=O)C[C@@]2(O)[C@@](C)(O)[C@H]1CC(CO)=C(C)C(=O)O1`, the outcome in the data set on LNCaP [1], with MCF7 [2], in the data set on PC-3M [3], in the data set with SF-268 [4] and with NCI-H460 [5] was inactive. Further, the Activity entry in the data set with HFF [6] is “Non-Toxic”.

`CC1=C(C)C(=O)O[C@@H]([C@](C)(O)[C@H]2CC[C@@]3(O)[C@@H]4[C@@H]5O[C@@H]5[C@@]5(O)CC=CC(=O)[C@]5(C)[C@H]4CC[C@]23C)C1`: the result with LNCaP [1], in the data set with MCF7 [2], in the data set with PC-3M [3], in the data set on SF-268 [4] and with NCI-H460 [5] was inactive. The Activity entry in the data set with HFF [6] is recorded as “Non-Toxic”.

In the case of `CC(=O)OC[C@]12CC[C@H]3[C@@H](CC=C4CC=CC(=O)[C@@]43C)[C@]1(O)[C@@H](O)C[C@@]2(O)[C@@](C)(O)[C@H]1CC(C)=C(C)C(=O)O1`, the 50% inhibitory concentration (IC50) with NCI-H460 [7] is > 2500 nM; with LNCaP [9], 190 nM; in the data set on PC-3M [10], 600 nM; with MCF7 [11], > 2500 nM; with SF-268 [12], > 2500 nM.

As to `CC(=O)OC[C@]12CC[C@H]3[C@@H](CC=C4CC=CC(=O)[C@@]43C)[C@]1(O)[C@@H](OC(C)=O)C[C@@]2(O)[C@@](C)(O)[C@H]1CC(CO[C@@H]2O[C@H](CO)[C@@H](O)[C@H](O)[C@H]2O)=C(C)C(=O)O1`, the outcome with LNCaP [1], with MCF7 [2], in the data set on PC-3M [3], in the data set with SF-268 [4] and with NCI-H460 [5] was inactive. The Activity entry in the data set with HFF [6] was “Non-Toxic”.

On to `CC(=O)OC[C@]12CC[C@H]3[C@@H](CC=C4CC=CC(=O)[C@@]43C)[C@]1(O)CC[C@@]2(O)[C@@](C)(O)[C@H]1CC(C)=C(CO)C(=O)O1`, for which the IC50 with NCI-H460 [7] was > 5000 nM; in the data set with LNCaP [9], 3700 nM; in the data set with PC-3M [10] it was > 5000 nM; in the data set on MCF7 [11] it was > 5000 nM; with SF-268 [12] it was > 5000 nM.

With `COc1cccc2c1C(=O)c1c(O)c3c(c(O)c1C2=O)C[C@@](O)(C(=O)CO)C[C@@H]3O[C@H]1C[C@H](N)[C@H](O)[C@H](C)O1` [DOXORUBICIN], the IC50 in the data set on PC-3M [10] came to 250 nM; in the data set on MCF7 [11], 320 nM.

`CC(=O)OC[C@]12CC[C@H]3[C@@H](CC=C4C[C@@H](OS(=O)(=O)O)CC(=O)[C@@]43C)[C@]1(O)[C@@H](OC(C)=O)C[C@@]2(O)[C@@](C)(O)[C@H]1CC(C)=C(C)C(=O)O1`: the IC50 in the data set with NCI-H460 [7] is 2500 nM; with LNCaP [9] it was 120 nM; in the data set on PC-3M [10] it was 430 nM; with MCF7 [11], > 5000 nM; with SF-268 [12], 2800 nM.

Turning to `CC1=C(CO)C(=O)O[C@@H]([C@@H](C)[C@H]2CC[C@H]3[C@@H]4C[C@H]5O[C@]56[C@@H](O)C=CC(=O)[C@]6(C)[C@H]4CC[C@]23C)C1` [WITHAFERIN A], the IC50 is < 400 nM in the data set on NCI-H460 [7], > 6800 nM in the data set with HFF [8], 410 nM in the data set with PC-3M [10] and < 400 nM in the data set with SF-268 [12].

For `CC(=O)OC[C@]12CC[C@H]3[C@@H](CC=C4CC=CC(=O)[C@@]43C)[C@]1(O)[C@@H](OC(C)=O)C[C@@]2(O)[C@@](C)(O)[C@H]1CC(C)=C(CO[C@@H]2O[C@H](CO)[C@@H](O)[C@H](O)[C@H]2O)C(=O)O1`, the outcome in the data set with LNCaP [1], in the data set with MCF7 [2], in the data set with PC-3M [3], with SF-268 [4] and with NCI-H460 [5] was inactive. For the same compound, the Activity entry in the data set on HFF [6] is recorded as “Non-Toxic”.

Consider `CC(=O)OC[C@]12CC[C@H]3[C@@H](C[C@H]4O[C@]45CC=CC(=O)[C@]35C)[C@]1(O)[C@@H](OC(C)=O)C[C@@]2(O)[C@@](C)(O)[C@H]1CC(C)=C(C)C(=O)O1`, for which the IC50 in the data set with NCI-H460 [7] was > 2500 nM; in the data set with LNCaP [9], 1200 nM; in the data set on PC-3M [10], 1800 nM; in the data set on MCF7 [11], > 2500 nM; in the data set with SF-268 [12], > 2500 nM.

Regarding `CC(=O)OC[C@]12CC[C@H]3[C@@H](CC=C4CC=CC(=O)[C@@]43C)[C@]1(O)[C@@H](OC(C)=O)C[C@@]2(O)[C@@](C)(O)[C@H]1CC(C)=C(CO)C(=O)O1`, the outcome in the data set on LNCaP [1], in the data set with MCF7 [2], in the data set with PC-3M [3], with SF-268 [4] and with NCI-H460 [5] was inactive. In addition, the Activity entry in the data set on HFF [6] is “Non-Toxic”.

Regarding `CC(=O)OC[C@]12CC[C@H]3[C@@H](CC=C4CC=CC(=O)[C@@]43C)[C@]1(O)CC[C@@H]2[C@@](C)(O)[C@H]1CC(C)=C(C)C(=O)O1`, the result in the data set on LNCaP [1], in the data set on MCF7 [2], with PC-3M [3], with SF-268 [4] and in the data set with NCI-H460 [5] was inactive. For the same compound, the Activity result in the data set on HFF [6] is given as “Non-Toxic”.
